Rows were chosen to be rich in hits. Some 2.2% of all compounds tested hit in one or more screens of this group.
DENV2 CPE – inhibitors of DENV2 cytopathic effect; hit rate 1.7% among 350,000; CPE inhibition, % at 9.99 µM; DENV2-infected cells, cytopathic effect rescue, plate reader; in the data active = CPE inhibition above about 20%, passing the limit was not always enough; inconclusive = no clear call, values can overlap the other calls; tested in BHK-21 cells;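 note: 0% = median of neutral control wells and 100% = median of positive control wells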
E-sel inducer – E-selectin induction on HUVECs. HUVEC E-selectin immunofluorescence imaging; normalized: neutral wells 0, TNF-alpha wells 100. AID 686992. hit rate 0.37% among 260,000. P16581. activation, % at 7.58 µM;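 active = mean E-selectin-positive cell signal at least 10% of the positive control, reached in at least 60% of replicates, without over 20% cell loss; inconclusive = no rule given, readout overlaps actives, possibly toxicity-flagged; inactive = the rest, including those meeting only one limit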
Target sequence (P16581 whole entry, looked up): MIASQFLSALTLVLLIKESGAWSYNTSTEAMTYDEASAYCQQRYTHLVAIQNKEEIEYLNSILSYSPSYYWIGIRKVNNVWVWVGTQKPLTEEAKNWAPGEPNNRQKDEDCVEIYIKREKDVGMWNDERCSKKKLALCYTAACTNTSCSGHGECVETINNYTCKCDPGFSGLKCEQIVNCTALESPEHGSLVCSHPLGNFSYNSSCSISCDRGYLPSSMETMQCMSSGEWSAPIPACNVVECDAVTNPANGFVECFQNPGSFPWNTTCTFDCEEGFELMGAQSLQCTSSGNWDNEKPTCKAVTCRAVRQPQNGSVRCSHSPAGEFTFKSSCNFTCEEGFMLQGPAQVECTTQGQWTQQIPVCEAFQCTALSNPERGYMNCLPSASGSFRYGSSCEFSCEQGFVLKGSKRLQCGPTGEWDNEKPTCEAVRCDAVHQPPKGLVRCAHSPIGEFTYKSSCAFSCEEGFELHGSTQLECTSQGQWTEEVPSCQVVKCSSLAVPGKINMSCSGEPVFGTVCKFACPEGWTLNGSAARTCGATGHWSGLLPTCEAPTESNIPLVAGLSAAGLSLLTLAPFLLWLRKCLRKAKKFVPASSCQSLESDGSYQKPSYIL
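assay system = HUVEC, human umbilical vein endothelial cells | input = 3,000 HUVEC seeded per well | medium = EGM-2 growth medium on 0.1% gelatin-coated wells | dosing = one compound dose added by pin transfer | signal = immunofluorescence imaging | read-out basis = % PE-positive cells | control set = TNF-alpha, DMSO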
C2C12 statin – suppression of simvastatin myotoxicity | C2C12 myotubes + simvastatin, ATP luminescence, 48 h; scaled: DMSO 0, geranylgeraniol control 100 | rescue of ATP level, % at 7.49 µM | hit rate 0.78% among 330,000;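 active = mean ATP rescue above about 67%, or every replicate alone reaching that limit, limit read from the data, passing the limit was not always enough; inconclusive = no clear call, values can overlap the other calls; inactive = mean under the limit and some replicate under it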;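 note: myotubes were challenged with 10 µM simvastatin during compound exposure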
Active calls of the source: *; u = inconclusive; x = not tested or not shown.

SMILES	DENV2 CPE	E-sel inducer	C2C12 statin
C[C@H](CO)N1C[C@H](C)[C@@H](CN(C)C(=O)Cc2ccccc2)OCc2cnnn2CCCC1=O	12.4	2.6	1.2
COc1ccc(S(=O)(=O)Nc2ccc3c(c2)C(=O)N([C@H](C)CO)C[C@H](C)[C@H](CN(C)Cc2ccc(Cl)c(Cl)c2)OCCCC[C@@H](C)O3)cc1	41.5*	-0.1	78.8*
COCCNC(=O)C[C@H]1CC[C@H]2[C@@H](COC[C@H](O)CN2S(=O)(=O)c2ccccc2C)O1	3.6	0.2	-10.6
COC(=O)C[C@H]1CC[C@H]2[C@@H](COC[C@@H](O)CN2C(=O)Nc2cccc(F)c2)O1	-1.8	0.0	7.7
CNC(=O)c1ccsc1NC(=O)c1ccc(S(=O)(=O)N2CCCc3ccccc32)cc1	-6.0	-0.2	76.2*
Cc1ccccc1-c1ccc([C@H]2[C@@H](CO)N3CCCCN(C(=O)Nc4cccc(F)c4)C[C@H]23)cc1	45.1*	x	-89.7
COCC(=O)N(C)C[C@H]1Oc2ncc(Br)cc2C(=O)N([C@H](C)CO)C[C@H]1C	1.6	-0.3	8.4
Cc1nc(N2CCN(c3ccccc3)CC2)[nH]c(=O)c1CCC(C)C	5.1	x	86.4*
CCN(C)C1CN(Cc2cn(Cc3ccc(F)cc3)nn2)S(=O)(=O)C1 (centres undefined)	45.9*	0.0	x
O=C(NCC(c1ccco1)N1CCCC1)c1ccc(Cl)cc1 (centres undefined)	x	x	91.9*
CCC(C)[C@H](NC(=O)NCc1ccccc1)C(=O)O (some centres undefined)	x	x	5.3
C[C@@H]1CN([C@H](C)CO)C(=O)Cc2cc(NC(=O)C3CC3)ccc2O[C@H]1CN(C)C	-4.8	-0.1	-1.1
Cc1ccccc1-c1nc(CN2CCC(C(=O)NCc3cccnc3)CC2)c(C)o1	x	-0.2	99.5*
CC(C)NC(=O)Nc1ccc2c(c1)CC(=O)N([C@H](C)CO)C[C@@H](C)[C@H](CN(C)Cc1ccc(Oc3ccccc3)cc1)O2	-0.5	44.5*	34.4
C[C@H]1CN([C@@H](C)CO)C(=O)c2cc(NC(=O)Nc3ccccc3)ccc2O[C@@H]1CN(C)C(=O)Nc1ccc(C(F)(F)F)cc1	21.8*	40.4*	-24.9
COc1cccc(NC(=O)C[C@@H]2CC[C@H]3[C@H](COc4ccc(NC(=O)C5CCCCC5)cc4C(=O)N3C)O2)c1	-2.7	0.1	-49.1
C[C@@H]1CN([C@H](C)CO)C(=O)c2cc(NS(=O)(=O)c3ccc(F)cc3)ccc2O[C@@H]1CN(C)Cc1ccncc1	-5.4	-3.0	0.2
COc1ccc(S(=O)(=O)NCc2cccs2)cc1	x	x	-10.0
O=C(CCCCCn1c(=O)[nH]c2ccsc2c1=O)NCc1ccc(F)cc1	x	x	120.2*
C[C@H](CO)N1C[C@H](C)[C@H](CN(C)C(=O)CCC(F)(F)F)OCCCC[C@H](C)Oc2ccc(NS(=O)(=O)c3cccs3)cc2C1=O	18.4	0.5	x
C[C@@H]1CN([C@H](C)CO)C(=O)c2cc(NC(=O)Nc3ccc(C(F)(F)F)cc3)ccc2O[C@@H]1CN(C)Cc1ccccc1	83.2*	0.9	-0.1
C[C@H](CO)N1C[C@H](C)[C@@H](CN(C)S(=O)(=O)c2cn(C)cn2)Oc2c(NC(=O)NC3CCCCC3)cccc2C1=O	u	0.1	-7.0
C[C@@H]1CCCCO[C@H](CN(C)S(=O)(=O)c2cn(C)cn2)[C@H](C)CN([C@H](C)CO)C(=O)c2cc(NC(=O)CCCN(C)C)ccc2O1	-6.7	0.0	x
C[C@@H]1CN([C@@H](C)CO)S(=O)(=O)c2ccc(-c3ccc(F)cc3)cc2O[C@H]1CN(C)C(=O)C1CC1	x	0.0	-19.5
O=C(C[C@H]1C=C[C@@H](NC(=O)CC2CC2)[C@@H](CO)O1)NCc1ccc(Cl)cc1	-4.8	0.0	-1.0
SMILES	DENV2 CPE	E-sel inducer	C2C12 statin
COc1ccc2c3c([nH]c2c1)[C@H](CO)N(C(=O)c1cnccn1)CC31CCN(S(C)(=O)=O)CC1	68.2*	-0.2	x
C[C@@H]1CN([C@H](C)CO)C(=O)c2cc(NC(=O)Cn3cnnn3)ccc2O[C@H]1CN(C)C(=O)Nc1cccc2ccccc12	3.5	-8.5	18.9
COc1ccccc1NC(=O)N[C@@H]1C=C[C@H](CC(=O)N[C@@H](C)c2ccccc2)O[C@H]1CO	66.0*	-0.1	4.2
COc1cccc(C#Cc2ccc([C@H]3[C@@H](CO)N(C(=O)C4CC4)[C@H]3C#N)cc2)c1	-2.1	-0.2	-75.2
CCC(=O)N1CC2(C1)[C@H](c1ccccc1)[C@H](CO)N2S(=O)(=O)Cc1ccccc1	-7.2	0.0	x
COc1ccc(S(=O)(=O)N[C@H]2C=C[C@@H](CC(=O)N3CCc4ccccc4C3)O[C@@H]2CO)cc1	9.4	0.3	-2.2
C[C@@H]1CN([C@H](C)CO)C(=O)c2cc(NS(=O)(=O)c3cn(C)cn3)ccc2O[C@@H]1CN(C)C	7.0	-5.2	1.9
CCCNC(=O)N(C)C[C@@H]1Oc2cc(-c3ccc(C)cc3)ccc2S(=O)(=O)N([C@H](C)CO)C[C@@H]1C	-6.9	-2.4	6.9
OC[C@@H]1[C@H](c2ccc(C3=CCCC3)cc2)[C@@H](CNC2CCCC2)N1CC1CC1	-2.8	0.0	x
CCC(=O)N1C[C@H](O)COC[C@@H]2O[C@H](CC(=O)NCc3ccccc3Cl)CC[C@H]21	-0.7	0.0	-3.9
Cc1ccc2c(c1)C=CC(C#N)N2C(=O)c1ccccc1 (centres undefined)	-1.5	x	x
Cc1cccc(S(=O)(=O)N[C@H]2CC[C@H](CCNC(=O)Nc3cc(F)ccc3F)O[C@H]2CO)c1	16.5	-0.1	-10.6
Cc1ccc(CNC(=O)C2CCC(=O)N(CCc3ccccn3)C2)s1 (centres undefined)	33.3*	3.1	4.4
Cc1ccccc1S(=O)(=O)N1C[C@H](O)COC[C@@H]2O[C@H](CC(=O)N3CCN(C)CC3)CC[C@H]21	1.0	0.1	-2.8
CCC(=O)N(C)C[C@H]1Oc2ncc(/C=C/c3ccccc3)cc2C(=O)N([C@@H](C)CO)C[C@@H]1C	41.6*	0.3	10.8
O=C(C[C@@H]1C=C[C@@H](NC(=O)c2ccccn2)[C@@H](CO)O1)NCc1cccc(F)c1	-4.4	-0.6	1.7
COc1ccc(CN(C)C2CCN(C)CC2)cc1OC	-5.7	0.4	0.5
CN(C)CC(=O)Nc1ccc2c(c1)[C@H]1C[C@H](CC(=O)N3CCc4ccccc4C3)O[C@H](CO)[C@H]1O2	15.3	0.2	-0.2
CCCN1CCN(C(=O)Nc2ccc(C(=O)OCC)cc2)CC1	x	x	108.9*
CCCCN1C(Nc2ccccc2)=NC[C@@H]1Cc1ccccc1	21.6*	0.0	-8.3
Cc1cc(C)n(C(=O)c2cccc(S(=O)(=O)N3CCCCC3)c2)n1	-0.6	-1.0	-2.6
CC(C)C#Cc1cnc2c(c1)C(=O)N([C@H](C)CO)C[C@@H](C)[C@H](CN(C)C(=O)Cc1ccccn1)O2	5.2	-0.1	-14.3
C[C@@H]1CN([C@@H](C)CO)C(=O)c2cc(NC(=O)c3ccncc3)ccc2O[C@@H](C)CCCCO[C@@H]1CN(C)Cc1ccc(C(F)(F)F)cc1	-3.5	-0.1	120.6*
O=C(CN1CCOCC1)N1CC2(C1)[C@@H](c1ccccc1)[C@@H](CO)N2Cc1ccc(F)cc1	-6.4	-0.3	x
COc1ccc(O)c(/C=N/NC(=O)CN2CCS(=O)(=O)CC2)c1	54.2*	-0.3	-7.0
CCCC(=O)Nc1ccc2c(c1)C(=O)N(C)C[C@@H](OC)[C@@H](C)CN(Cc1nccs1)[C@@H](C)CO2	2.0	-0.3	0.7
C[C@H](CO)N1C[C@H](C)[C@H](CN(C)C(=O)c2ccccc2)OCCCC[C@H](C)Oc2ccc(NC(=O)Nc3ccc(C(F)(F)F)cc3)cc2C1=O	58.5*	2.8	x
